From ChEMBL document CHEMBL3045866, “A novel family of insect-selective peptide neurotoxins targeting insect large-conductance calcium-activated K+ channels isolated from the venom of the theraphosid spider Eucratoscelus constrictus” (Mol Pharmacol, 2011)
Calls of active or inactive are those of the source. The rule behind the calls is not given here. Bridge positions count the residues as written; N and C are the ends. Peptide text beside a SMILES is read from it.

Columns and labels:
[1] = biological target: Voltage-gated sodium channel Nav1 alpha subunit (Periplaneta americana) (UniProt D0E0C1); experiment: Inhibition of Nav channel in Periplaneta americana (American cockroach) DUM neurons assessed as effect on voltage-dependent activation at 330 nM measured at holding potential -90 mV depolarised to +70 mV with 10 mV increments for 10 min by whole cell patch clamp assay
Voltage-gated sodium channel Nav1 alpha subunit (Periplaneta americana), sequence (D0E0C1 as listed by the source): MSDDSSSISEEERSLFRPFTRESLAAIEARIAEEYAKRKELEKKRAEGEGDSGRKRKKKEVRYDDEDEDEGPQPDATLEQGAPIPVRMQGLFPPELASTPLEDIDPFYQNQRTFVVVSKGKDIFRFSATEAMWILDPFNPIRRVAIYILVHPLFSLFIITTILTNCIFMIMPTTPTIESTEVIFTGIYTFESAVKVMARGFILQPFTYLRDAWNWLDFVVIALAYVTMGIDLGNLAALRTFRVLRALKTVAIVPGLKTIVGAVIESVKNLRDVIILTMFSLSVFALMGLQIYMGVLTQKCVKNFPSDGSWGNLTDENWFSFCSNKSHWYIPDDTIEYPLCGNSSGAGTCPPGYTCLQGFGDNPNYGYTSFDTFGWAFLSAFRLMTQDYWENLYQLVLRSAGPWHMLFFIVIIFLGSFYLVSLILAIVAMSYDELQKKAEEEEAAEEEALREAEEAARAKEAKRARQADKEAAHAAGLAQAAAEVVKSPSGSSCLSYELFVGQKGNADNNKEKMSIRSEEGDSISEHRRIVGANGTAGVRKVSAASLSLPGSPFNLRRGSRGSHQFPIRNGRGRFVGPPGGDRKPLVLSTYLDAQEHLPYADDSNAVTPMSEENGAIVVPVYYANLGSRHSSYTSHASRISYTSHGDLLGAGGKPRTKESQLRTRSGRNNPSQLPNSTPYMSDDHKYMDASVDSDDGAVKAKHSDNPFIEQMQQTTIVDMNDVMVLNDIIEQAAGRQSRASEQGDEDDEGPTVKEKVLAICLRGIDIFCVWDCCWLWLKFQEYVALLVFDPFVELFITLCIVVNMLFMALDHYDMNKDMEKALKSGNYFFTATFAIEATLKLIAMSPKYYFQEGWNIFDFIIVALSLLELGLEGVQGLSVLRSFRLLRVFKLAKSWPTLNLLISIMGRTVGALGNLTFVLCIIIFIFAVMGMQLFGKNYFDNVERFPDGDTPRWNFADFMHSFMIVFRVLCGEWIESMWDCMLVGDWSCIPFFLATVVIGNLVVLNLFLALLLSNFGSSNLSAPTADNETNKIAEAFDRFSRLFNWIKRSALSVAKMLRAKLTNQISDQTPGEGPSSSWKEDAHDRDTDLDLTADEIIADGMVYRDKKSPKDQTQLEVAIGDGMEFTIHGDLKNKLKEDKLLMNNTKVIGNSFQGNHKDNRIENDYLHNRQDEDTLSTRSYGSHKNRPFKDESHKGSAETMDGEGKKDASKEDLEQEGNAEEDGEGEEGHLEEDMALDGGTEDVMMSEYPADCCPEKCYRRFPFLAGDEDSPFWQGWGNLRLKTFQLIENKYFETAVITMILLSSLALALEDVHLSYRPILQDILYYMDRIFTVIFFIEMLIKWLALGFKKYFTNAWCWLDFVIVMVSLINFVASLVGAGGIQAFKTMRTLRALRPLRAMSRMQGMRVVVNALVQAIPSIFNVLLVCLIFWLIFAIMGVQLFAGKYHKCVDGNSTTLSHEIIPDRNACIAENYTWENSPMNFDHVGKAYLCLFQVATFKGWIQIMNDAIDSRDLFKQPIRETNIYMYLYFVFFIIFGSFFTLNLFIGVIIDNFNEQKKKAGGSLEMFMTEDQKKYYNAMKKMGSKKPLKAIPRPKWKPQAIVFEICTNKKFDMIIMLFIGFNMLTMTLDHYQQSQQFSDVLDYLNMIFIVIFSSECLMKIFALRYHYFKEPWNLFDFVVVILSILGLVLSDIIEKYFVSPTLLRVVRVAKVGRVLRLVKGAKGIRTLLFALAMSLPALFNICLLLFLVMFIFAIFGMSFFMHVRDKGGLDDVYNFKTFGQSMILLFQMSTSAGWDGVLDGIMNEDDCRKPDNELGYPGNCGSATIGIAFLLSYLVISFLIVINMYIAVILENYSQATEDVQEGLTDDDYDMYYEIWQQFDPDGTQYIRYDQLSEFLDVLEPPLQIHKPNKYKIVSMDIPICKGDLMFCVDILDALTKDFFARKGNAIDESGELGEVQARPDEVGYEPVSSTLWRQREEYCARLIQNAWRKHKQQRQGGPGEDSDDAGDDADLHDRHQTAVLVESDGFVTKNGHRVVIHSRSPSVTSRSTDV
Method in brief: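 Whole-cell voltage clamp of TTX-sensitive Na+ current in DUM neurons isolated from adult cockroaches and kept no longer than 24 h at 30°C. Bath (mM): NaCl 80, CsCl 5, CaCl2 1.8, TEA-Cl 50, 4-AP 5, HEPES 10, NiCl2 0.1, CdCl2 1, pH 7.4. Vh -90 mV; test pulse to -10 mV, or steps to +70 mV in 10-mV increments at 0.1 Hz. P-P/4 leak subtraction; 20–23°C.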

Mus musculus [2] = experiment: Neurotoxicity against Mus musculus C57BL/6 (mouse) assessed as effect on posture at 500 pmol, icv; type: toxicity, organism-based; conditions: in vivo, icv_or_intrathecal
Method in brief: (§1)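 Female C57BL/6 mice (~20 g) lightly anesthetized with diethylether. 5 µl of sample in BSA solution injected into the left cerebral ventricle. Posture, behavior and neurotoxic signs observed; n = 2.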

Mus musculus [3] = experiment: Neurotoxicity against Mus musculus C57BL/6 (mouse) assessed as effect on behaviour at 500 pmol, icv; type: toxicity, organism-based; conditions: in vivo, icv_or_intrathecal; method in brief: as §1
[4] = biological target: Voltage-dependent calcium channel alpha-1 subunit (Blattella germanica) (UniProt O18323); experiment: (§2) Inhibition of voltage-gated calcium channel Cav-mediated late-sustained current in Periplaneta americana (American cockroach) DUM neurons assessed as effect on voltage-dependent activation at 6 nM measured at holding potential -80 mV in 10 mV increments depolarized to +40 mV after 10 min by whole cell patch clamp assay in presence of CdCl2
Voltage-dependent calcium channel alpha-1 subunit (Blattella germanica), sequence (O18323 as listed by the source): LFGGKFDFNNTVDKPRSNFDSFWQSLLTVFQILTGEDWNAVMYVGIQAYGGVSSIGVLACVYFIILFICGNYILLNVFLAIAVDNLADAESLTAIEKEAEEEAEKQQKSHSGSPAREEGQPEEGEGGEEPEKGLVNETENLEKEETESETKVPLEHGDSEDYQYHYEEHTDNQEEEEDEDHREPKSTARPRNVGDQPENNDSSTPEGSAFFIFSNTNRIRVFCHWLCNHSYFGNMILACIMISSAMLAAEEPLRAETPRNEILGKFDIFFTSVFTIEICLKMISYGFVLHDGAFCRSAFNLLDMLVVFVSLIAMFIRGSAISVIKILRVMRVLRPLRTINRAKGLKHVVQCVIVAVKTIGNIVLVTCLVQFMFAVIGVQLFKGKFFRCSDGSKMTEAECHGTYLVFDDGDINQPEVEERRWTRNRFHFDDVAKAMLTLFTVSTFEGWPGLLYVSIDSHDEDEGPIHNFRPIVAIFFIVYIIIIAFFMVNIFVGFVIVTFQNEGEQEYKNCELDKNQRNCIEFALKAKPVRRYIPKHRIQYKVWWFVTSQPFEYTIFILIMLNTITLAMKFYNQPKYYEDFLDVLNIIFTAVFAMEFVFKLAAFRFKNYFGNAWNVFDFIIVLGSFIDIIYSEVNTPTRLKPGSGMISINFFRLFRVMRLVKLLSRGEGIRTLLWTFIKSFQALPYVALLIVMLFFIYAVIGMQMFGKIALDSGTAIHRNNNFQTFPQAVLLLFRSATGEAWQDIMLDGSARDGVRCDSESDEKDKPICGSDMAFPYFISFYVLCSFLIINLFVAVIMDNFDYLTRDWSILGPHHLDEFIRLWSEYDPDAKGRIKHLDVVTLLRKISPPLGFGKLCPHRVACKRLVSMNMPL
Method in brief: (§3)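 BK(Ca) current in DUM neurons with 5 mM 4-AP in the bath. Toxin perfused for 10 min or to equilibrium; then 1 mM CdCl2 plus 30 nM ChTx added, and the residual current subtracted. 100-ms steps from Vh -80 mV to +30 mV, or to +40 mV in 10-mV increments for I–V. Peak (fast-transient) and 100-ms (late) amplitudes measured. IC50 from logistic fit; n = 3–6.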

[5] = biological target: Voltage-dependent calcium channel alpha-1 subunit (Blattella germanica) (UniProt O18323); experiment: Inhibition of high voltage activated Cav channel in Periplaneta americana (American cockroach) DUM neurons assessed as effect on voltage-dependent activation at 330 nM measured at holding potential -90 mV depolarized to +70 mV with 10 mV increments after 10 min by whole cell patch clamp assay
Method in brief: (§4)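 Ba2+ currents through M-LVA and HVA Cav channels recorded by whole-cell clamp in cockroach DUM neurons at 20–23°C. Toxin applied for 10 min via a perfusion needle. Peak IBa measured relative to control. For activation, steps from Vh -90 mV to +70 mV in 10-mV increments at 0.1 Hz. P-P/4 leak subtraction; n = 3.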

[6] = biological target: Voltage-dependent calcium channel alpha-1 subunit (Blattella germanica) (UniProt O18323); experiment: as §2, with “fast-transient” for “late-sustained”; method in brief: as §3
[7] = Inhibition of transient A type potassium channel IK(A) in Periplaneta americana (American cockroach) DUM neurons at 330 nM measured at holding potential -90 mV depolarized to +30 mV after 10 min by whole cell patch clamp assay in presence of CdCl2 and ChTx
[8] = Inhibition of delayed rectifier potassium channel IK(DR) in Periplaneta americana (American cockroach) DUM neurons at 330 nM measured at holding potential -90 mV depolarized to +30 mV after 10 min by whole cell voltage clamp assay in presence of CdCl2 and ChTx relative to control
[9] = biological target: Voltage-dependent calcium channel alpha-1 subunit (Blattella germanica) (UniProt O18323); experiment: Inhibition of mid-low voltage activated Cav channel in Periplaneta americana (American cockroach) DUM neurons assessed as effect on voltage-dependent activation at 330 nM measured at holding potential -90 mV depolarized to +70 mV with 10 mV increments after 10 min by whole cell patch clamp assay; method in brief: as §4
[10] = Inhibition of transient A type potassium channel IK(A) in Periplaneta americana (American cockroach) DUM neurons assessed as effect on voltage-dependent activation at 330 nM measured at holding potential -90 mV depolarized to +40 mV with 100 ms increments after 10 min by whole cell patch clamp …
[11] = Reversible inhibition of Potassium channel Kv in Periplaneta americana (American cockroach) DUM neurons at 330 nM measured at holding potential -90 mV depolarized to +30 mV after 10 min by whole cell patch clamp assay relative to control
[12] = biological target: Voltage-dependent calcium channel alpha-1 subunit (Blattella germanica) (UniProt O18323); experiment: Inhibition of voltage-gated calcium channel Cav-mediated late-sustained current in Periplaneta americana (American cockroach) DUM neurons assessed as measured at holding potential -80 mV depolarized to +40 mV after 10 min by whole cell patch clamp assay in presence of CdCl2; method in brief: as §3
Gryllus bimaculatus [13] = experiment: Neurotoxicity against third-instar nymph stage of Gryllus bimaculatus (cricket) assessed as paralysis at 1.1 nmol/g measured within 5 min; type: functional, organism-based
[14] = Inhibition of delayed rectifier potassium channel IK(DR) in Periplaneta americana (American cockroach) DUM neurons assessed as effect on voltage-dependent activation at 330 nM measured at holding potential -90 mV depolarized to +40 mV with 100 ms increments after 10 min by whole cell voltage clamp …
Gryllus bimaculatus [15] = experiment: Neurotoxicity against third-instar nymph stage of Gryllus bimaculatus (cricket) assessed as mortality at 1.1 nmol/g measured at 15 min; type: functional, organism-based
[16] = biological target: Voltage-dependent calcium channel alpha-1 subunit (Blattella germanica) (UniProt O18323); experiment: Inhibition of voltage-gated calcium channel Cav-mediated fast-transient current in Periplaneta americana (American cockroach) DUM neurons assessed as measured at holding potential -80 mV depolarized to +40 mV after 10 min by whole cell patch clamp assay in presence of CdCl2; method in brief: as §3
Mus musculus [17] = experiment: Neurotoxicity against Mus musculus C57BL/6 (mouse) assessed as cyanosis at 500 pmol, icv; type: toxicity, organism-based; conditions: in vivo, icv_or_intrathecal; method in brief: as §1
[18] = biological target: Voltage-dependent calcium channel alpha-1 subunit (Blattella germanica) (UniProt O18323); experiment: as §2, with “fast-transient” for “late-sustained”, “25” for “6”; method in brief: as §3
Mus musculus [19] = experiment: Neurotoxicity against Mus musculus C57BL/6 (mouse) assessed as respiratory paralysis at 500 pmol, icv; type: toxicity, organism-based; conditions: in vivo, icv_or_intrathecal; method in brief: as §1
Mus musculus [20] = experiment: Neurotoxicity against Mus musculus C57BL/6 (mouse) assessed as convulsion at 500 pmol, icv; type: toxicity, organism-based; conditions: in vivo, icv_or_intrathecal; method in brief: as §1
Mus musculus [21] = experiment: Neurotoxicity against Mus musculus C57BL/6 (mouse) assessed as tonic paralysis at 500 pmol, icv; type: toxicity, organism-based; conditions: in vivo, icv_or_intrathecal; method in brief: as §1
[22] = biological target: Voltage-dependent calcium channel alpha-1 subunit (Blattella germanica) (UniProt O18323); experiment: as §2, with “25” for “6”
Mus musculus [23] = experiment: Neurotoxicity against Mus musculus C57BL/6 (mouse) assessed as tonic paralysis at 500 pmol, icv measured after 4 hr; type: toxicity, organism-based; conditions: in vivo, icv_or_intrathecal
Mus musculus [24] = experiment: Neurotoxicity against Mus musculus C57BL/6 (mouse) assessed as tail erection at 500 pmol, icv; type: toxicity, organism-based; conditions: in vivo, icv_or_intrathecal; method in brief: as §1
Mus musculus [25] = experiment: Neurotoxicity against Mus musculus C57BL/6 (mouse) assessed as cyanosis at 500 pmol, icv measured after 4 hr; type: toxicity, organism-based; conditions: in vivo, icv_or_intrathecal
Mus musculus [26] = experiment: Neurotoxicity against Mus musculus C57BL/6 (mouse) assessed as extension of leg at 500 pmol, icv; type: toxicity, organism-based; conditions: in vivo, icv_or_intrathecal; method in brief: as §1
Mus musculus [27] = experiment: Neurotoxicity against Mus musculus C57BL/6 (mouse) assessed as extension of toes at 500 pmol, icv; type: toxicity, organism-based; conditions: in vivo, icv_or_intrathecal; method in brief: as §1
Mus musculus [28] = experiment: Neurotoxicity against Mus musculus C57BL/6 (mouse) assessed as ataxia at 500 pmol, icv; type: toxicity, organism-based; conditions: in vivo, icv_or_intrathecal; method in brief: as §1

inhibition [1]	inhibition [5]	inhibition [7]	inhibition [8]	inhibition [9]	inhibition [10]	inhibition [11]	inhibition [12]	inhibition [14]	inhibition [16]	SMILES	Activity (Gryllus bimaculatus [13])	Activity (Gryllus bimaculatus [15])	other results
inactive	inactive	Active	31%	inactive	inactive	Active	Dose-dependent effect	inactive	Dose-dependent effect	CSCC[C@@H]1NC(=O)[C@H](CC(=O)O)NC(=O)[C@H](CCC(=O)O)NC(=O)[C@@H]2CSSC[C@H](NC(=O)[C@@H](N)Cc3ccc(O)cc3)C(=O)N[C@@H](CCC(N)=O)C(=O)N[C@@H](CCCCN)C(=O)N[C@@H](Cc3ccccc3)C(=O)N[C@@H](CC(C)C)C(=O)N[C@@H](Cc3c[nH]c4ccccc34)C(=O)N[C@@H]([C@@H](C)O)C(=O)N[C@H]3CSSC[C@H](NC(=O)[C@H](C(C)C)NC1=O)C(=O)N[C@@H](CCC(=O)O)C(=O)N[C@@H](CC(C)C)C(=O)N[C@@H](Cc1c[nH]c4ccccc14)C(=O)N[C@H](C(=O)N[C@@H](CCCCN)C(=O)N[C@@H](CC(C)C)C(=O)N[C@@H](CCC(=O)O)C(=O)N[C@@H](CCCCN)C(=O)O)CSSC[C@H](NC(=O)[C@H](CCCCN)NC(=O)[C@H](CCCNC(=N)N)NC(=O)[C@H](CCC(=O)O)NC(=O)[C@H]([C@@H](C)O)NC(=O)[C@H](CC(=O)O)NC3=O)C(=O)N2 (H-YCQKFLWTCDTERKCCEDMVCELWCKLEK-OH; disulfide 2-16, 9-21, 15-25)	Active	Active	Activity (Mus musculus [2]): Non-toxic; Activity (Mus musculus [3]): Non-toxic; inhibition [4]: inactive; inhibition [6]: inactive
inactive	inactive	inactive	inactive	inactive	inactive	Active	Dose-dependent effect	inactive	Dose-dependent effect	CSCC[C@@H]1NC(=O)[C@H](CCCCN)NC(=O)[C@H](Cc2ccccc2)NC(=O)[C@H](CCC(N)=O)NC(=O)[C@@H](NC(=O)[C@@H](N)Cc2ccc(O)cc2)CSSC[C@@H]2NC(=O)[C@@H]3CSSC[C@@H](C(=O)N[C@@H](CCCCN)C(=O)N[C@@H](CC(C)C)C(=O)N[C@@H](CC(N)=O)C(=O)N[C@@H](CC(C)C)C(=O)O)NC(=O)[C@H](Cc4c[nH]c5ccccc45)NC(=O)[C@H](CC(C)C)NC(=O)[C@H](CCCNC(=N)N)NC(=O)[C@H](CSSC[C@H](NC(=O)[C@H]([C@@H](C)O)NC(=O)[C@H](Cc4c[nH]c5ccccc45)NC1=O)C(=O)N[C@@H](CC(=O)O)C(=O)N[C@@H](CO)C(=O)N[C@@H](CCC(=O)O)C(=O)N[C@@H](CCCNC(=N)N)C(=O)N[C@@H](CCCCN)C(=O)N3)NC(=O)[C@H](C(C)C)NC(=O)[C@H](CCSC)NC(=O)[C@H](CC(=O)O)NC(=O)[C@H](CCC(=O)O)NC2=O	Active	Active	Activity (Mus musculus [17]): Toxic; inhibition [18]: inactive; Activity (Mus musculus [19]): Toxic; Activity (Mus musculus [20]): Toxic; Activity (Mus musculus [21]): Toxic; inhibition [22]: inactive; Activity (Mus musculus [23]): Non-toxic; Activity (Mus musculus [24]): Toxic; Activity (Mus musculus [25]): Non-toxic; Activity (Mus musculus [26]): Toxic; Activity (Mus musculus [27]): Toxic; Activity (Mus musculus [28]): Toxic
